Key:
Format in all cases: functional
Phytophthora infestans [1] = test: Fungicidal activity against Phytophthora infestans assessed as inhibition of mycelium growth at 272 uM at 25 +/- 0.5 degC
How it was run: (§1)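 Mycelium growth rate test. Test sample dissolved in acetone and mixed into potato dextrose agar at the stated concentration, then fungal mycelial cakes were placed on the plates. Acetone served as blank and carbendazim as positive control. Plates were incubated at 25 ± 0.5 °C until the blank grew completely. Colony diameters were then measured, and inhibitory ratio was calculated against the blank mean. Three replicates were run.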

[2] = system: Colletotrichum lindemuthianum; test: Fungicidal activity against Colletotrichum lindemuthianum assessed as inhibition of mycelium growth at 272 uM at 25 +/- 0.5 degC; how it was run: as §1
Pseudocercospora musae [3] = test: Fungicidal activity against Pseudocercospora musae assessed as inhibition of mycelium growth at 272 uM at 25 +/- 0.5 degC; how it was run: as §1
Verticillium dahliae = test: Fungicidal activity against Verticillium dahliae assessed as inhibition of mycelium growth at 272 uM at 25 +/- 0.5 degC; how it was run: as §1
Fusarium verticillioides [4] = test: Fungicidal activity against Fusarium verticillioides assessed as inhibition of mycelium growth at 272 uM at 25 +/- 0.5 degC; how it was run: as §1
Fusarium graminearum [5] = test: Fungicidal activity against Fusarium graminearum assessed as inhibition of mycelium growth at 272 uM at 25 +/- 0.5 degC; how it was run: as §1
Alternaria alternata [6] = test: Fungicidal activity against Alternaria alternata assessed as inhibition of mycelium growth at 272 uM at 25 +/- 0.5 degC; how it was run: as §1
Alternaria mali [7] = test: Fungicidal activity against Alternaria mali assessed as inhibition of mycelium growth at 272 uM at 25 +/- 0.5 degC; how it was run: as §1
[8] = system: Colletotrichum gloeosporioides; test: Fungicidal activity against Colletotrichum gloeosporioides assessed as inhibition of mycelium growth at 272 uM at 25 +/- 0.5 degC; how it was run: as §1
Sclerotinia sclerotiorum [9] = test: Fungicidal activity against Sclerotinia sclerotiorum assessed as inhibition of mycelium growth at 272 uM at 25 +/- 0.5 degC; how it was run: as §1
Fusarium oxysporum [10] = test: Fungicidal activity against Fusarium oxysporum assessed as inhibition of mycelium growth at 272 uM at 25 +/- 0.5 degC; how it was run: as §1
Botrytis cinerea [11] = test: Fungicidal activity against Botryotinia fuckeliana assessed as inhibition of mycelium growth at 272 uM at 25 +/- 0.5 degC; how it was run: as §1
Thanatephorus cucumeris [12] = test: Fungicidal activity against Thanatephorus cucumeris assessed as inhibition of mycelium growth at 272 uM at 25 +/- 0.5 degC; how it was run: as §1
Fusarium oxysporum [13] = test: Fungicidal activity against Fusarium oxysporum assessed as inhibition of mycelium growth at 52 uM at 25 +/- 0.5 degC; how it was run: as §1
Fusarium verticillioides [14] = test: Fungicidal activity against Fusarium verticillioides assessed as inhibition of mycelium growth at 52 uM at 25 +/- 0.5 degC; how it was run: as §1
Fusarium graminearum [15] = test: Fungicidal activity against Fusarium graminearum assessed as inhibition of mycelium growth at 52 uM at 25 +/- 0.5 degC; how it was run: as §1
Phytophthora infestans [16] = test: Fungicidal activity against Phytophthora infestans assessed as inhibition of mycelium growth at 52 uM at 25 +/- 0.5 degC; how it was run: as §1
Alternaria mali [17] = test: Fungicidal activity against Alternaria mali assessed as inhibition of mycelium growth at 52 uM at 25 +/- 0.5 degC; how it was run: as §1
[18] = system: Colletotrichum gloeosporioides; test: Fungicidal activity against Colletotrichum gloeosporioides assessed as inhibition of mycelium growth at 52 uM at 25 +/- 0.5 degC; how it was run: as §1
Thanatephorus cucumeris [19] = test: Fungicidal activity against Thanatephorus cucumeris assessed as inhibition of mycelium growth at 52 uM at 25 +/- 0.5 degC; how it was run: as §1
Sclerotinia sclerotiorum [20] = test: Fungicidal activity against Sclerotinia sclerotiorum assessed as inhibition of mycelium growth at 52 uM at 25 +/- 0.5 degC; how it was run: as §1
Botrytis cinerea [21] = test: Fungicidal activity against Botryotinia fuckeliana assessed as inhibition of mycelium growth at 52 uM at 25 +/- 0.5 degC; how it was run: as §1
[22] = system: Colletotrichum gloeosporioides; test: Fungicidal activity against Colletotrichum gloeosporioides assessed as inhibition of mycelium growth at 588 uM at 25 +/- 0.5 degC; how it was run: as §1
Sclerotinia sclerotiorum [23] = test: Fungicidal activity against Sclerotinia sclerotiorum assessed as inhibition of mycelium growth at 588 uM at 25 +/- 0.5 degC; how it was run: as §1
Fusarium oxysporum [24] = test: Fungicidal activity against Fusarium oxysporum assessed as inhibition of mycelium growth at 588 uM at 25 +/- 0.5 degC; how it was run: as §1
Alternaria alternata [25] = test: Fungicidal activity against Alternaria alternata assessed as inhibition of mycelium growth at 588 uM at 25 +/- 0.5 degC; how it was run: as §1
Pseudocercospora musae [26] = test: Fungicidal activity against Pseudocercospora musae assessed as inhibition of mycelium growth at 588 uM at 25 +/- 0.5 degC; how it was run: as §1
Thanatephorus cucumeris [27] = test: Fungicidal activity against Thanatephorus cucumeris assessed as inhibition of mycelium growth at 588 uM at 25 +/- 0.5 degC; how it was run: as §1
[28] = system: Botryosphaeria berengeriana; test: Fungicidal activity against Botryosphaeria berengeriana assessed as inhibition of mycelium growth at 588 uM at 25 +/- 0.5 degC; how it was run: as §1

## CC1=CC(=O)O[C@@H](C(C)(C)O)CC1
Phytophthora infestans [1]
  inhibition at 272 µM: 66.4%
[2]
  inhibition at 272 µM: 62.3%
Pseudocercospora musae [3]
  inhibition at 272 µM: 65.5%
Verticillium dahliae
  inhibition at 272 µM: 66.6%
Fusarium verticillioides [4]
  inhibition at 272 µM: 55.6%
Fusarium graminearum [5]
  inhibition at 272 µM: 73.8%
Alternaria alternata [6]
  inhibition at 272 µM: 70.9%
Alternaria mali [7]
  inhibition at 272 µM: 66%
[8]
  inhibition at 272 µM: 71.1%
Sclerotinia sclerotiorum [9]
  inhibition at 272 µM: 81.8%
Fusarium oxysporum [10]
  inhibition at 272 µM: 53.5%
Botrytis cinerea [11]
  inhibition at 272 µM: 72%
Thanatephorus cucumeris [12]
  inhibition at 272 µM: 80.2%

## COC(=O)Nc1nc2ccccc2[nH]1 [CARBENDAZIM]
Fusarium oxysporum [13]
  inhibition at 52 µM: 100%
Fusarium verticillioides [14]
  inhibition at 52 µM: 100%
Fusarium graminearum [15]
  inhibition at 52 µM: 100%
Phytophthora infestans [16]
  inhibition at 52 µM: 100%
Alternaria mali [17]
  inhibition at 52 µM: 100%
[18]
  inhibition at 52 µM: 100%
Thanatephorus cucumeris [19]
  inhibition at 52 µM: 100%
Sclerotinia sclerotiorum [20]
  inhibition at 52 µM: 100%
Botrytis cinerea [21]
  inhibition at 52 µM: 100%

## C/C(=C\C=C\C(C)(C)O)C(=O)O [LITSEACUBEBIC ACID]
[22]
  inhibition at 588 µM: 71.2%
Sclerotinia sclerotiorum [23]
  inhibition at 588 µM: 86.7%
Fusarium oxysporum [24]
  inhibition at 588 µM: 56.7%
Alternaria alternata [25]
  inhibition at 588 µM: 57.8%
Pseudocercospora musae [26]
  inhibition at 588 µM: 78.9%
Thanatephorus cucumeris [27]
  inhibition at 588 µM: 76.8%
[28]
  inhibition at 588 µM: 59.2%
